According to ChEMBL document CHEMBL1147483, “Novel p38 inhibitors with potent oral efficacy in several models of rheumatoid arthritis” (Bioorg Med Chem Lett, 2004):

Tests used:
Mus musculus [1] = test: Dose required to inhibit of LPS (20 mg/kg, injected i.v. 1 hr […] dosing) induced TNF-alpha release in mice upon oral administration; format: functional
Rattus norvegicus [2] = test: Percent swelling of joints in rats immunized with Mycobacterium tuberculosis was determined on day 20 after 25 mg/kg peroral administration; format: functional; details: route oral
Outline: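 Female Wistar rats (adjuvant-induced arthritis) immunized with Mycobacterium tuberculosis on day 0; compounds given orally at 25 mg/kg twice daily (2 × 25 mg/kg p.o. per day) from day 14 to day 20; joint swelling measured on day 20 and expressed as % swelling.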

[3] = biological target: Insulin-like growth factor 1 receptor (Homo sapiens, UniProt P08069); test: Inhibition of human insulin-like growth factor I receptor
Outline: (§1)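 In-house kinase selectivity panel against human kinases; IC50 (µM) determined.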

Cytochrome P450 2D6 = Cytochrome P450 2D6 (Homo sapiens, UniProt P10635); test: Inhibition of human cytochrome P450 2D6; format: ADME
[4] = biological target: Mitogen-activated protein kinase 8 (Homo sapiens, UniProt P45983); test: Inhibition of human c-Jun N-terminal kinase 1; outline: as §1
[5] = biological target: Proto-oncogene tyrosine-protein kinase Src (Homo sapiens, UniProt P12931); test: Inhibition of human c-Src; outline: as §1
[6] = biological target: Tyrosine-protein kinase ABL1 (Homo sapiens, UniProt P00519); test: Inhibition of human c-Abl; outline: as §1
[7] = Oral bioavailability; format: ADME, organism-based; details: rat, in vivo
[8] = Half life was determined; format: ADME, organism-based; details: rat, in vivo
Rattus norvegicus [9] = test: Dose required to inhibit bovine nasalseptum type II collagen induced arthritis in rats after administration on day 13; format: functional; details: 312 h
Outline: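 Female WAG×BUF/F1 rats immunized intradermally with bovine nasal septum type II collagen in Freund's incomplete adjuvant; swelling starts ~10 days after immunization. Oral dosing once daily for 10 days, beginning day 13 when swelling was nearly maximal. ED50 (mg/kg p.o.) derived for inhibition of joint swelling.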

Cytochrome P450 1A2 = biological target: T1, Cytochrome P450 1A2 (Homo sapiens, UniProt P05177); test: Inhibition of human cytochrome P450 1A2; format: ADME
T1 sequence (P05177 whole entry): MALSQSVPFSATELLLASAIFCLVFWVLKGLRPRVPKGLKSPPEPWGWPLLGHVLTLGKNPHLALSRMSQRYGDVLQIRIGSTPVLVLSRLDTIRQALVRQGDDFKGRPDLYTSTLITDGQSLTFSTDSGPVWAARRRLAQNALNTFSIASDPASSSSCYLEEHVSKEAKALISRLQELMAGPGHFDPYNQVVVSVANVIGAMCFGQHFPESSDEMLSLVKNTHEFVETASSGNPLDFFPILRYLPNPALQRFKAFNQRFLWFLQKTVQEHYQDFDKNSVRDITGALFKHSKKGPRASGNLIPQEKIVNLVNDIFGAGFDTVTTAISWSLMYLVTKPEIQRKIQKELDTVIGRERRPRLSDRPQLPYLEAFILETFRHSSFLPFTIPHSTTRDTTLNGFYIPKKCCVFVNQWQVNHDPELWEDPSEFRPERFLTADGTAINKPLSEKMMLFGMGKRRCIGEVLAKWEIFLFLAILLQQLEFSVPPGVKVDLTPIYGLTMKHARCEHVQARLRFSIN

[10] = biological target: Mitogen-activated protein kinase 9 (Homo sapiens, UniProt P45984); test: Inhibition of human c-Jun N-terminal kinase 2; outline: as §1
[11] = biological target: Mast/stem cell growth factor receptor Kit (Homo sapiens, UniProt P10721); test: Inhibition of human c-Kit kinase; outline: as §1
[12] = biological target: Prostaglandin G/H synthase 1 (Homo sapiens, UniProt P23219); test: Inhibition of human prostaglandin G/H synthase 1, COX-1
Homo sapiens = species on record: Homo sapiens; test: Inhibition of LPS/IFN-gamma stimulated TNF-alpha release in human peripheral blood mononuclear cells after 3h of incubation.; format: functional, cell-based
Outline: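 Human PBMCs from healthy volunteers incubated with inhibitor and stimulated with LPS/IFN-γ for 3 h. TNF-α in supernatants measured by ELISA; IC50 derived.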

Mus musculus [13] = test: Inhibition of LPS induced TNF-alpha release in mice following p.o. administration.; format: functional; parameters: concentration or dose not given beside the values
Outline: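 LPS (20 mg/kg) given i.v. 1 h after dosing. Blood taken 1 h later; plasma TNF-α by mouse-specific ELISA. Reported as % inhibition or as ED50 (mg/kg p.o.).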

Cytochrome P450 2C9 = Cytochrome P450 2C9 (Homo sapiens, UniProt P11712); test: Inhibition of human cytochrome P450 2C9; format: ADME
[14] = biological target: Vascular endothelial growth factor receptor 2 (Homo sapiens, UniProt P35968); test: Inhibition of human vascular endothelial growth factor receptor 2; outline: as §1
[15] = biological target: Mitogen-activated protein kinase 14 (Mus musculus, UniProt P47811); test: Inhibition of murine phosphorylated His-Mitogen-activated protein kinase p38 alpha.
[16] = biological target: Cyclin-dependent kinase 1 (Homo sapiens, UniProt P06493); test: Inhibition of human cyclin-dependent kinase 1; outline: as §1
Cytochrome P450 3A4 = Cytochrome P450 3A4 (Homo sapiens, UniProt P08684); test: Inhibition of human cytochrome P450 3A4; format: ADME
[17] = biological target: RAF proto-oncogene serine/threonine-protein kinase (Homo sapiens, UniProt P04049); test: Inhibition of human RAF proto-oncogene serine/threonine-protein kinase; outline: as §1
[18] = biological target: Hepatocyte growth factor receptor (Homo sapiens, UniProt P08581); test: Inhibition of human Met proto-oncogene tyrosine kinase
[19] = biological target: T2, Epidermal growth factor receptor (Homo sapiens, UniProt P00533); test: Inhibition of human epidermal growth factor receptor
[20] = biological target: T2, Epidermal growth factor receptor; test: Inhibition of human Epidermal growth factor receptor, HER-1

Tyrosine-protein kinase ABL1, sequence (P00519 whole entry): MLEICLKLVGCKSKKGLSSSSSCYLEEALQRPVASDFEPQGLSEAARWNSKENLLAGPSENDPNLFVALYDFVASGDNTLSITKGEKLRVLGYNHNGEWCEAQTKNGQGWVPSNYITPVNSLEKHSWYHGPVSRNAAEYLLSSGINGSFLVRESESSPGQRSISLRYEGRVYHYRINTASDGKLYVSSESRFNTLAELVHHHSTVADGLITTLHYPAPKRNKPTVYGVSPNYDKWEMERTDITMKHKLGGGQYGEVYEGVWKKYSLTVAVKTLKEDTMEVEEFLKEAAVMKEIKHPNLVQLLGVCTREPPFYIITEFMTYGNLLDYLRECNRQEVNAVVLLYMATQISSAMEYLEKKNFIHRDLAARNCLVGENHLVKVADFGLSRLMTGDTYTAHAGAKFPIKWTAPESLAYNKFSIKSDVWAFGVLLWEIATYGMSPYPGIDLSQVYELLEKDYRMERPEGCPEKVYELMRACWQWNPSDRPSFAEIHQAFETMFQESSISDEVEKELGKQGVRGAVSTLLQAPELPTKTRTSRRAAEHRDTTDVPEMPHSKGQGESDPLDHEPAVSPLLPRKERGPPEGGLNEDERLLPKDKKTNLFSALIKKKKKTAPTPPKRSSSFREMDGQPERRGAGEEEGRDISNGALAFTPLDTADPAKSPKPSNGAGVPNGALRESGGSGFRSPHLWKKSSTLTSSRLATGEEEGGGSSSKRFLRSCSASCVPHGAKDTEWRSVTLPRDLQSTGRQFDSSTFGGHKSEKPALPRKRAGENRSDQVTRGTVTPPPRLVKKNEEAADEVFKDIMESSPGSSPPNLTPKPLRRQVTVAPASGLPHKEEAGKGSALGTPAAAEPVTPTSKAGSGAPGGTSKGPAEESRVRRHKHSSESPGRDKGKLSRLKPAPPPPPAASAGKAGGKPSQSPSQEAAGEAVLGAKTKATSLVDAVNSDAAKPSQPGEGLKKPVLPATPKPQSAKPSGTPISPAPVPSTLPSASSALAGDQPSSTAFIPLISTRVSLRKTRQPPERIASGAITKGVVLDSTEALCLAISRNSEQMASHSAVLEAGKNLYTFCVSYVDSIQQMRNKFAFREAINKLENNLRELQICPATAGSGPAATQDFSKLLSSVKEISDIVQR
Mitogen-activated protein kinase 8, sequence (P45983 whole entry): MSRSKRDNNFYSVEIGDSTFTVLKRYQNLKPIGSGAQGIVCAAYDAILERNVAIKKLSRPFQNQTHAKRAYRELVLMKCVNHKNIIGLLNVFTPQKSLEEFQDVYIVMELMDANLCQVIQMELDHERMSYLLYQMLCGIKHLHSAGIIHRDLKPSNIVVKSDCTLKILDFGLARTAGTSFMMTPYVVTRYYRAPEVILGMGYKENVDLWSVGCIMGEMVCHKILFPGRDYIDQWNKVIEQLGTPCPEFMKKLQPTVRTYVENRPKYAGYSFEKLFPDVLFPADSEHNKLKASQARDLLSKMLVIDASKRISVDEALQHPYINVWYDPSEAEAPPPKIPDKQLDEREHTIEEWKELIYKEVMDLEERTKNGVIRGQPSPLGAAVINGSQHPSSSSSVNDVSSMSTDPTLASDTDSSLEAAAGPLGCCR
Vascular endothelial growth factor receptor 2, sequence (P35968 whole entry): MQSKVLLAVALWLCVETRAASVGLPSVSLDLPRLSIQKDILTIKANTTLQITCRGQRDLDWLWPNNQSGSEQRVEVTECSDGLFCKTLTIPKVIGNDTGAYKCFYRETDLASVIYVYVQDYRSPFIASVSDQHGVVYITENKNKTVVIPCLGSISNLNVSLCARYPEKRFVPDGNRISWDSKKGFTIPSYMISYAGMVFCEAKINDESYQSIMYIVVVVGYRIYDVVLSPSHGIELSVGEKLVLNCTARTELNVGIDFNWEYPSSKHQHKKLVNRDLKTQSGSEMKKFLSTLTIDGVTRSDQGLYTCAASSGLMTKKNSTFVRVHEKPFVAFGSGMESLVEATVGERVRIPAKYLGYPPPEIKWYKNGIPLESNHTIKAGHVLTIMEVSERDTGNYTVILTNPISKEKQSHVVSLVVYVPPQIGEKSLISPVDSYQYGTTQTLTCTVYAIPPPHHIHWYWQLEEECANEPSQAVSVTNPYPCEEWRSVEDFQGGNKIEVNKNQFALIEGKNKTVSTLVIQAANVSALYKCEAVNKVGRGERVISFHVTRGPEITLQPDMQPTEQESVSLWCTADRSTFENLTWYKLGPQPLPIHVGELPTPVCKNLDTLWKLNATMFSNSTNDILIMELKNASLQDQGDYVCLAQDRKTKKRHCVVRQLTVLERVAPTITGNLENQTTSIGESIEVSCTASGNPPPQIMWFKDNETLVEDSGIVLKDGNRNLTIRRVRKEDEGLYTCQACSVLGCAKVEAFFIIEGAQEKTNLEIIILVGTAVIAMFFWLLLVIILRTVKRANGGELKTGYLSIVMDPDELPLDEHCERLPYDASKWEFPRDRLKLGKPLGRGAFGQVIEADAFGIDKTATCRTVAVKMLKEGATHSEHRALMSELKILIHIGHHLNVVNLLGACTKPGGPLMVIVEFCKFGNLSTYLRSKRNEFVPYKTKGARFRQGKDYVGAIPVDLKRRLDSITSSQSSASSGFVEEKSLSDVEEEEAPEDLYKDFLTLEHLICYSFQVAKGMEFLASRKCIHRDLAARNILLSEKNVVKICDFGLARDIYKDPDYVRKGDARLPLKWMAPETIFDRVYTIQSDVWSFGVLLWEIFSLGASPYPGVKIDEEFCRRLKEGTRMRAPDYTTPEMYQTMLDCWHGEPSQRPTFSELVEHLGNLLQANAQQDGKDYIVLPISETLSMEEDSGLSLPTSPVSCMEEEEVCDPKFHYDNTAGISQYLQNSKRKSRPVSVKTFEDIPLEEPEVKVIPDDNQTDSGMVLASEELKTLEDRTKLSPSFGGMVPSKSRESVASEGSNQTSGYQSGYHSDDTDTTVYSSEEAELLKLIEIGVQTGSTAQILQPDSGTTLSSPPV
Cyclin-dependent kinase 1, sequence (P06493 whole entry): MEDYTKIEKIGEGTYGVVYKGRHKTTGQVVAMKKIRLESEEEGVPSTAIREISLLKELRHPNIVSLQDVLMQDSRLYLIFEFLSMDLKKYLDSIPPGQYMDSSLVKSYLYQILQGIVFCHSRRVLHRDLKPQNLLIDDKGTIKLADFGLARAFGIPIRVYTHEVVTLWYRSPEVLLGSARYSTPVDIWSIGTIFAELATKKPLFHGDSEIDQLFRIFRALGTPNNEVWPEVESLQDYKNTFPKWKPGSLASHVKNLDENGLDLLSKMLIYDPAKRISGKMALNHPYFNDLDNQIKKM
Prostaglandin G/H synthase 1, sequence (P23219 whole entry): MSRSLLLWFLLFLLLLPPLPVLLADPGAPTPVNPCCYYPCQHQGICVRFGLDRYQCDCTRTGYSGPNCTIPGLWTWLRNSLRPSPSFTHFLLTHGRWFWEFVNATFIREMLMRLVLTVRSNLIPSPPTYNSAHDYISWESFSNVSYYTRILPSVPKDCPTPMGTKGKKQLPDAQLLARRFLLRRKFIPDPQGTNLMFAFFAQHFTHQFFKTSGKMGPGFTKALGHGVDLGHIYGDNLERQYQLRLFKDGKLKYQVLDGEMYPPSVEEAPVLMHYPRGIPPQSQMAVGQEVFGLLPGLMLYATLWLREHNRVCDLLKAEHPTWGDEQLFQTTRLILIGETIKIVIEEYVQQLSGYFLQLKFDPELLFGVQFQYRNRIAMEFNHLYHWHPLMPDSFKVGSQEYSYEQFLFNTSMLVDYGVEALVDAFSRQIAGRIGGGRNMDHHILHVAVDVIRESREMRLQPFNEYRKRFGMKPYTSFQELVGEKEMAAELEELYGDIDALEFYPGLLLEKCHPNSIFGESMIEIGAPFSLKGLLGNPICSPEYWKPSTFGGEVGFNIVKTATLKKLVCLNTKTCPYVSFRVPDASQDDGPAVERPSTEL
Mast/stem cell growth factor receptor Kit, sequence (P10721 whole entry): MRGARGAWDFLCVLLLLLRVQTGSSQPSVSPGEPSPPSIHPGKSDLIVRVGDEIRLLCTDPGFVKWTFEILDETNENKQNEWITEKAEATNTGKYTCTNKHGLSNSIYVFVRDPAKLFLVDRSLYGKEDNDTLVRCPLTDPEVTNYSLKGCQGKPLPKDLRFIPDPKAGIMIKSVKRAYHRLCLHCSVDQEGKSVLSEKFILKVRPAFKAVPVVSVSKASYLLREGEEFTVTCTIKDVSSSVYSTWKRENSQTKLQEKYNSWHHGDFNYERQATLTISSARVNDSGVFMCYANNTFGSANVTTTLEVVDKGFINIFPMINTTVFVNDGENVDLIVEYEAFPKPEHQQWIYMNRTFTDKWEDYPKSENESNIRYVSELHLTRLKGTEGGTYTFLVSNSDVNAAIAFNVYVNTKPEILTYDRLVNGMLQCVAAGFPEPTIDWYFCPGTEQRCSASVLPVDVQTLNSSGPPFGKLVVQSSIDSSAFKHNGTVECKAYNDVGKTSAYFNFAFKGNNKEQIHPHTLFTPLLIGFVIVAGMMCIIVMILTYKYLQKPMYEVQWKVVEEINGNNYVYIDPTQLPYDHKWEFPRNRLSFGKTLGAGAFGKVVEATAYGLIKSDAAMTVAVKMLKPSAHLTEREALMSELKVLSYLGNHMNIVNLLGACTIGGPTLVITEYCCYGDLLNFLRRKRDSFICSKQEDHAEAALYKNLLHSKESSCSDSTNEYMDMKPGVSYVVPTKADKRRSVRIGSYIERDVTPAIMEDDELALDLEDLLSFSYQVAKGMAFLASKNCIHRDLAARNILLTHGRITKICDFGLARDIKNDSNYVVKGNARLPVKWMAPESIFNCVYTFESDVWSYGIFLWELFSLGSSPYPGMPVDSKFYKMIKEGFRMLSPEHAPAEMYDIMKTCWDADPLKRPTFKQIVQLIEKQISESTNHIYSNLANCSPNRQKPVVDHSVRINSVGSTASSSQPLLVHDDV

`CN1CCC(O)(c2cn(-c3ccnc(NC4CCCC4)n3)c(-c3cccc(C(F)(F)F)c3)n2)CC1` gave an ED50 (Mus musculus [1]) of 1.07 mg/kg, a Swelling (Rattus norvegicus [2]) of 58% and an IC50 [3] greater than 10000 nM. The IC50 (Cytochrome P450 2D6) was greater than 2000 nM, the IC50 [4] was greater than 10000 nM and the IC50 [5] was greater than 10000 nM. For the same compound, the IC50 [6] was greater than 10000 nM, the bioavailability [7] was 23.2% and the half-life [8] was 3.5 h. For the same compound, the ED50 (Rattus norvegicus [9]) was 9.51 mg/kg, the IC50 (Cytochrome P450 1A2) was greater than 2000 nM and the IC50 [10] was 4660 nM. It also gave an IC50 [11] greater than 10000 nM, an IC50 [12] greater than 80000 nM and an IC50 (Homo sapiens) of 1 nM. It also gave an Inhibition (Mus musculus [13]) of 94%, an IC50 (Cytochrome P450 2C9) greater than 2000 nM and an IC50 [14] greater than 10000 nM. The IC50 [15] was 29 nM, the IC50 [16] was greater than 10000 nM and the IC50 (Cytochrome P450 3A4) was greater than 2000 nM.

Work on `C[C@H](Nc1nccc(-n2cc(C3(O)CCN(C)CC3)nc2-c2ccc(F)cc2)n1)c1ccccc1` yielded an Inhibition (Mus musculus [13]) of 94% and an IC50 [15] of 4 nM.

`C[C@H](Nc1cc(-c2sc(C3(O)CCN(C)CC3)nc2-c2ccc(F)cc2)ccn1)c1ccccc1` showed an IC50 (Homo sapiens) of 1 nM, an Inhibition (Mus musculus [13]) of 94% and an IC50 [15] of 5 nM.

Work on `C[C@H](Nc1nccc(-n2c(-c3ccc(F)cc3)nc3nc(N4CCN(C)CC4)ccc32)n1)c1ccccc1` yielded an IC50 (Homo sapiens) of 1 nM, an Inhibition (Mus musculus [13]) of 83% and an IC50 [15] of 6 nM.

In the case of `C[C@H](Nc1nccc(-c2oc(C3(O)CCN(C)CC3)nc2-c2ccc(F)cc2)n1)c1ccccc1`, the IC50 (Homo sapiens) is reported as 8 nM, the Inhibition (Mus musculus [13]) is reported as 19% and the IC50 [15] is reported as 11 nM.

Compound `CN1CCN(c2ccc3c(n2)nc(-c2ccc(F)cc2)n3-c2ccnc(NC3CCCC3)n2)CC1` has an ED50 (Mus musculus [1]) of 1.41 mg/kg, a Swelling (Rattus norvegicus [2]) of 55% and an IC50 [3] greater than 10000 nM. It also gave an IC50 (Cytochrome P450 2D6) greater than 2000 nM, an IC50 [4] of 1500 nM and an IC50 [5] greater than 10000 nM. For the same compound, the IC50 [6] was greater than 10000 nM, the IC50 [17] was greater than 10000 nM and the bioavailability [7] was 72.8%. The half-life [8] was 4.1 h, the ED50 (Rattus norvegicus [9]) was 4.22 mg/kg and the IC50 (Cytochrome P450 1A2) was greater than 2000 nM. The IC50 [10] was 47 nM, the IC50 [11] was greater than 10000 nM and the IC50 [12] was greater than 80000 nM. It also gave an IC50 (Homo sapiens) of 1 nM, an Inhibition (Mus musculus [13]) of 94% and an IC50 [18] greater than 10000 nM. The IC50 (Cytochrome P450 2C9) was greater than 2000 nM, the IC50 [14] was greater than 10000 nM and the IC50 [15] was 15 nM. The IC50 [16] was greater than 10000 nM and the IC50 (Cytochrome P450 3A4) was greater than 2000 nM.

Compound `C[C@H](Nc1nccc(-c2[nH]c(C3(O)CCN(C)CC3)nc2-c2ccc(F)cc2)n1)c1ccccc1` has a bioavailability [7] of 10%, an IC50 (Homo sapiens) of 0.1 nM and an Inhibition (Mus musculus [13]) of 83%. The IC50 [15] was 2 nM.

Work on `C[C@H](Nc1cc(-c2[nH]c(C3(O)CCN(C)CC3)nc2-c2ccc(F)cc2)ccn1)c1ccccc1` yielded an IC50 (Homo sapiens) of 3 nM, an Inhibition (Mus musculus [13]) of 42% and an IC50 [15] of 7 nM.

For `C[C@H](Nc1cc(-c2sc(C3CCN(C)CC3)nc2-c2ccc(F)cc2)ccn1)c1ccccc1`, the ED50 (Mus musculus [1]) was 2.06 mg/kg, the Swelling (Rattus norvegicus [2]) was 57% and the IC50 [3] was greater than 10000 nM. For the same compound, the IC50 (Cytochrome P450 2D6) was greater than 2000 nM, the IC50 [4] was 1900 nM and the IC50 [5] was 8000 nM. The IC50 [6] was greater than 10000 nM, the IC50 [17] was 2100 nM and the bioavailability [7] was 20.3%. It also gave a half-life [8] of 12.5 h, an ED50 (Rattus norvegicus [9]) of 7 mg/kg and an IC50 [19] of 700 nM. For the same compound, the IC50 (Cytochrome P450 1A2) was greater than 2000 nM, the IC50 [10] was 261 nM and the IC50 [11] was greater than 10000 nM. It also gave an IC50 [12] greater than 80000 nM, an IC50 (Homo sapiens) of 0.6 nM and an Inhibition (Mus musculus [13]) of 88%. For the same compound, the IC50 [18] was greater than 10000 nM, the IC50 (Cytochrome P450 2C9) was greater than 2000 nM and the IC50 [14] was 1700 nM. The IC50 [15] was 18 nM, the IC50 [20] was 1100 nM and the IC50 [16] was greater than 10000 nM. The IC50 (Cytochrome P450 3A4) was greater than 2000 nM.

For `CN1CCC(O)(c2nc(-c3ccc(F)cc3)c(-c3ccncc3)o2)CC1`, the IC50 (Homo sapiens) was 180 nM.

`CN1CCC(O)(c2nc(-c3ccc(F)cc3)c(-c3ccncc3)s2)CC1` showed an IC50 (Homo sapiens) of 145 nM.

With `CN1CCC(O)(c2nc(-c3ccc(F)cc3)c(-c3ccncc3)[nH]2)CC1` the IC50 (Homo sapiens) was 15 nM.

Work on `C[C@H](Nc1cc(-c2oc(C3(O)CCN(C)CC3)nc2-c2ccc(F)cc2)ccn1)c1ccccc1` yielded an IC50 (Homo sapiens) of 3 nM, an Inhibition (Mus musculus [13]) of 21% and an IC50 [15] of 9 nM.

With `FC(F)(F)c1cccc(-c2nc(C3CCNCC3)cn2-c2ccnc(NC3CCCCC3)n2)c1` the IC50 (Homo sapiens) was 2 nM, the Inhibition (Mus musculus [13]) was 77% and the IC50 [15] was 8 nM.

With `Fc1ccc(-c2nc(C3CCNCC3)cn2-c2ccnc(NC3CCCCC3)n2)cc1` the IC50 (Homo sapiens) was 0.8 nM, the Inhibition (Mus musculus [13]) was 29% and the IC50 [15] was 5 nM.
